Experimental data reported in ChEMBL document CHEMBL5678817, “FTBMT, a Novel and Selective GPR52 Agonist, Demonstrates Antipsychotic-Like and Procognitive Effects in Rodents, Revealing a Potential Therapeutic Agent for Schizophrenia” (J Pharmacol Exp Ther, 2017).
Active and inactive are the calls of the source. The calls are words filed in the database; no cut-off is given here.

Experiments:
[1] = target: G protein-coupled receptor 52 (Rattus norvegicus, UniProt A0A8I5ZQK1); assay: Agonist activity at rat GPR52 expressed in CHO cells assessed as increase in intracellular cAMP level incubated for 30 mins by Alphascreen assay; format: cell-based
Procedure, shortened: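 CHO cells stably expressing human, mouse or rat GPR52, plus naïve CHO cells, at 10,000 cells/well. Stimulated in cAMP assay buffer for 30 min at 37 °C. Intracellular cAMP read by AlphaScreen.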

[2] = target: MAO-A (amine oxidase [flavin-containing] A) (Homo sapiens, UniProt P21397); assay: Inhibition of MAO-A (unknown origin) at 10 uM relative to control
Procedure, shortened: (§1)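 Enzyme activity assays from the same 98-target biochemical panel. Single test concentration of 10 µM. Read-out is % inhibition of enzyme activity relative to control; negative percentages indicate activation of the enzyme.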

[3] = target: Interstitial collagenase (Homo sapiens) (UniProt P03956); assay: Inhibition of MMP1 (unknown origin) at 10 uM relative to control; procedure, shortened: as §1
[4] = target: Adenosine receptor A2a (Homo sapiens) (UniProt P29274); assay: Inhibition of Adenosine A2A receptor (unknown origin) at 10 uM relative to control
Procedure, shortened: (§2)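 Single-point screen at 10 μM across receptor, ion channel and enzyme binding or activity assays. Expressed as percent inhibition versus control; negative values denote stimulation.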

[5] = target: Alpha-1A adrenergic receptor (Homo sapiens) (UniProt P35348); assay: Inhibition of Adrenergic alpha1 receptor (unknown origin) at 10 uM relative to control; procedure, shortened: as §2
[6] = target: Voltage-gated L-type calcium channel (Homo sapiens, UniProt O60840+Q01668+Q13698+Q13936); assay: Inhibition of Calcium channel L-type (unknown origin) at 10 uM in presence of benzothiazepine relative to control; format: protein assay; details: probe benzothiazepine; procedure, shortened: as §2
[7] = target: GABA-A receptor; anion channel (Homo sapiens) (UniProt P14867+P47870+P18507+P28472+P48169+Q99928+Q9UN88+P34903+O00591+O14764+Q8N1C3+P18505+P78334+P47869+P31644+Q16445); assay: Inhibition of GABAA receptor (unknown origin) at 10 uM in presence of muscimol relative to control; format: protein-complex assay
Procedure, shortened: (§3)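 Part of a 98-target external biochemical selectivity panel that used radioligand/receptor binding-type assays. Compound tested once at 10 µM. Results are reported as % inhibition versus control; negative values mean stimulation of receptor activity.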

[8] = target: Glucocorticoid receptor (Homo sapiens) (UniProt P04150); assay: Inhibition of Glucocorticoid receptor (unknown origin) at 10 uM relative to control; procedure, shortened: as §3
[9] = species on record: Homo sapiens; assay: Inhibition of Glutamate receptor (unknown origin) at 10 uM relative to control; procedure, shortened: as §3
[10] = species on record: Homo sapiens; assay: Inhibition of Glutamate kainate receptor (unknown origin) at 10 uM relative to control; procedure, shortened: as §3
[11] = target: Growth hormone secretagogue receptor type 1 (Homo sapiens) (UniProt Q92847); assay: Inhibition of Growth hormone secretagogue receptor (unknown origin) at 10 uM relative to control; procedure, shortened: as §3
[12] = target: Muscarinic acetylcholine receptor M2 (Homo sapiens) (UniProt P08172); assay: Inhibition of Muscarinic M2 receptor (unknown origin) at 10 uM relative to control; procedure, shortened: as §3
[13] = tested on: Mus musculus; assay: Pro-cognitive activity in GPR52 knockout C57BL/6N mouse assessed as increase in c-fos gene expression in hippocampus at 30 mg/kg, po measured after 2 hrs […]; format: functional, organism-based

Chain of Glucocorticoid receptor (Homo sapiens) (P04150 whole entry): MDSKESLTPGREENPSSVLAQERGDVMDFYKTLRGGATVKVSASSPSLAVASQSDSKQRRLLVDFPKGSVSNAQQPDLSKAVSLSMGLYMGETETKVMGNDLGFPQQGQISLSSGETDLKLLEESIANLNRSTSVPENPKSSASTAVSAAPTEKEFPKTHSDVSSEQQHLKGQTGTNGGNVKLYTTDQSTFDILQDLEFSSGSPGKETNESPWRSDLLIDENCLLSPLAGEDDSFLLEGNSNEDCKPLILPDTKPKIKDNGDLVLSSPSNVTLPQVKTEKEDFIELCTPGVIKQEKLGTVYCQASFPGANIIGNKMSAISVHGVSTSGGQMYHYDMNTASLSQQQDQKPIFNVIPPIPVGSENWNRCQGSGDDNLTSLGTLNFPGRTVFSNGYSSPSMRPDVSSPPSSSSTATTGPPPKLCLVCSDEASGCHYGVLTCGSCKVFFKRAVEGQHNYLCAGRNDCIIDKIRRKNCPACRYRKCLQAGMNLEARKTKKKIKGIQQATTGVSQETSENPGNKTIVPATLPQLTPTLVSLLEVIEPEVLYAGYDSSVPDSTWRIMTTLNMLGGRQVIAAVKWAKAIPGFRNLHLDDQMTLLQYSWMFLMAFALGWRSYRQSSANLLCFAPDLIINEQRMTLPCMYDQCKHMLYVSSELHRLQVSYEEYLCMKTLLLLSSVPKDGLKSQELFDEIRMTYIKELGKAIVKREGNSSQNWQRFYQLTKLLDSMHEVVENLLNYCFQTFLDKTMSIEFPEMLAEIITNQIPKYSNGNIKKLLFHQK
Chain of Adenosine receptor A2a (Homo sapiens) (P29274 whole entry): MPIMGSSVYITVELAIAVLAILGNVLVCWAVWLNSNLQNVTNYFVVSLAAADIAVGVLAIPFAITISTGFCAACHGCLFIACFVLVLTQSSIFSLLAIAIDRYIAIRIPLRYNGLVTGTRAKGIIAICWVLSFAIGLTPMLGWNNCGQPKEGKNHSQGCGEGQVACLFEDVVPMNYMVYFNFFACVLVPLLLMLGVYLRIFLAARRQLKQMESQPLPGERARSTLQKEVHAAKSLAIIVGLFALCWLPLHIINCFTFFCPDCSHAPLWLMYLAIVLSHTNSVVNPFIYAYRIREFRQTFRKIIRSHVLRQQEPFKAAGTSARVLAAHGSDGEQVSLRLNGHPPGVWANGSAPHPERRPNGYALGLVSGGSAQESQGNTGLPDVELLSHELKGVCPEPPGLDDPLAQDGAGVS
Chain of Growth hormone secretagogue receptor type 1 (Homo sapiens) (Q92847 whole entry): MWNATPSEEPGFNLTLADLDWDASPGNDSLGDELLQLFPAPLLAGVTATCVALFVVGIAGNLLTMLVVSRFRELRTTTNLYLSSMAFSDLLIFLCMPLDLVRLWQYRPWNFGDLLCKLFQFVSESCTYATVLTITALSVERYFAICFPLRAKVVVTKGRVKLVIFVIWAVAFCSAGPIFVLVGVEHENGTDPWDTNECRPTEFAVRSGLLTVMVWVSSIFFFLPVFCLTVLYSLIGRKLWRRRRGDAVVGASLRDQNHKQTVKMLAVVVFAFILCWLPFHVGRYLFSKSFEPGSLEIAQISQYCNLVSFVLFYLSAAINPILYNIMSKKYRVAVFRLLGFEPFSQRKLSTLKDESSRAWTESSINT
Chain of Interstitial collagenase (Homo sapiens) (P03956 whole entry): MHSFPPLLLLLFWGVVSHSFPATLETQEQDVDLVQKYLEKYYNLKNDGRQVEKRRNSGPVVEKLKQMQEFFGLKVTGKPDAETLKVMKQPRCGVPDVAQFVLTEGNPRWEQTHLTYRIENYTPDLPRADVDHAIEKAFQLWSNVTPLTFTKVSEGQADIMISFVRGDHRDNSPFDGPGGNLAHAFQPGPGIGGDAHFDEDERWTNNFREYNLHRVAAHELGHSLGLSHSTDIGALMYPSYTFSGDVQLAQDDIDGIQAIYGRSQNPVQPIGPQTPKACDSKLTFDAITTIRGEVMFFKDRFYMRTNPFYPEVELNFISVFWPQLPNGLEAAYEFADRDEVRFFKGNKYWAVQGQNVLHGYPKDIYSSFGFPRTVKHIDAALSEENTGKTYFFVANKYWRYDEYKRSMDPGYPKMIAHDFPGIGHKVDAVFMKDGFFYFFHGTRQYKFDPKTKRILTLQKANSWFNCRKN
Chain of MAO-A (amine oxidase [flavin-containing] A) (P21397 whole entry): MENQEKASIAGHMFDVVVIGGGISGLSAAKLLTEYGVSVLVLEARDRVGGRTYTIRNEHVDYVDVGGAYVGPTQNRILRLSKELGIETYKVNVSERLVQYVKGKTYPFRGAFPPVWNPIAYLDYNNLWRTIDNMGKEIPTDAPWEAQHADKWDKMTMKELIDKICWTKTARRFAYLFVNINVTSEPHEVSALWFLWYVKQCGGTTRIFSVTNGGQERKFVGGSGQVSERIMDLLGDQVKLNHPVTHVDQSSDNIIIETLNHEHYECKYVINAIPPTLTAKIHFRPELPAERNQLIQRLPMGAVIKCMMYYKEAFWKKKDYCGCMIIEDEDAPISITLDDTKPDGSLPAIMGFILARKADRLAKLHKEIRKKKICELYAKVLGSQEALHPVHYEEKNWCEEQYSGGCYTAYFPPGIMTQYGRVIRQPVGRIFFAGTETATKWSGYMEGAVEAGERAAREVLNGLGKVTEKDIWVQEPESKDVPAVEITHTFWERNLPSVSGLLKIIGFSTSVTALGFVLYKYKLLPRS
Chain of Alpha-1A adrenergic receptor (Homo sapiens) (P35348 whole entry): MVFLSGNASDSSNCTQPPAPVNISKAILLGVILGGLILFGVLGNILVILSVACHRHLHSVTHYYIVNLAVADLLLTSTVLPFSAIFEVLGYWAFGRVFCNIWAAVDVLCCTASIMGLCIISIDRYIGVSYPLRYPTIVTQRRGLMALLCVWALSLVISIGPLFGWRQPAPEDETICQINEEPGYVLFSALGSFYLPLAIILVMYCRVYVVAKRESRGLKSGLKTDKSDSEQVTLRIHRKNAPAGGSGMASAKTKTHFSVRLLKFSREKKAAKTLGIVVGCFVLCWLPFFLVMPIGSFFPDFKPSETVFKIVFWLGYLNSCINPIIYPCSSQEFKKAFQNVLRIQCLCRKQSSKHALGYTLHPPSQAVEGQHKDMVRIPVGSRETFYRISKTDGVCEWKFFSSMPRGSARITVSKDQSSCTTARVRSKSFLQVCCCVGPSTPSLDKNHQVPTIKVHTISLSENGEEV
Chain of Muscarinic acetylcholine receptor M2 (Homo sapiens) (P08172 whole entry): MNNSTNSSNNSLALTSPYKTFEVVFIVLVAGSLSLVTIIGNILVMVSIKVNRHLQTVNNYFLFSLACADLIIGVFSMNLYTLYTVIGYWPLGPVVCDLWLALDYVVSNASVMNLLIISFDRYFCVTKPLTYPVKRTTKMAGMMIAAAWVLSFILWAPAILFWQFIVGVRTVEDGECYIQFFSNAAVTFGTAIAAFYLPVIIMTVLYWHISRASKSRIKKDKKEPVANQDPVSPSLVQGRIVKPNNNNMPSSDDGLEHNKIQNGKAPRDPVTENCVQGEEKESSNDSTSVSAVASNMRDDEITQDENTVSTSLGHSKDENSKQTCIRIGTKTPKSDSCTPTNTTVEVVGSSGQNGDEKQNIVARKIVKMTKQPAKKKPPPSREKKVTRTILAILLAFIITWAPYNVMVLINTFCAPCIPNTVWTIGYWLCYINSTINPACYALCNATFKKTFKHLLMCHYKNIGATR
Chain of G protein-coupled receptor 52 (A0A8I5ZQK1 whole entry): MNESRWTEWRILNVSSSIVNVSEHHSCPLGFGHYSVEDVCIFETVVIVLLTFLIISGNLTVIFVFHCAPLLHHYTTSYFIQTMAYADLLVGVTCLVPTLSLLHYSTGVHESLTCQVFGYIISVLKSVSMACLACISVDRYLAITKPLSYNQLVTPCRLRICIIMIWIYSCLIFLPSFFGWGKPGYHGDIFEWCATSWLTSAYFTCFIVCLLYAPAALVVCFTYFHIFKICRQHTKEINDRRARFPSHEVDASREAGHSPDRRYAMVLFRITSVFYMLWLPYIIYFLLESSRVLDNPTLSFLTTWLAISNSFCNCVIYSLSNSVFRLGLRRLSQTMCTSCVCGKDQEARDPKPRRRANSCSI

**Q.** For Cc1cc(-n2nc(Cc3cc(F)cc(C(F)(F)F)c3)nc2C)ccc1C(N)=O [TP-024], which EC50 [1] is on record?
**A.** Its EC50 is 135 nM.

**Q.** What about the inhibition at 10 µM [2] of the same compound?
**A.** Its inhibition at 10 µM is 6%.

**Q.** And the inhibition [3]?
**A.** Its inhibition is -3%.

**Q.** What about the inhibition [4] of the same compound?
**A.** The inhibition was 0%.

**Q.** What about the inhibition [5] of the same compound?
**A.** Its inhibition is 3%.

**Q.** What about the inhibition at 10 µM [6] of the same compound?
**A.** The inhibition at 10 µM was 19%.

**Q.** And the inhibition [7]?
**A.** The inhibition was -1%.

**Q.** And the inhibition [8]?
**A.** Its inhibition is 12%.

**Q.** What about the inhibition [9] of the same compound?
**A.** Its inhibition is 2%.

**Q.** What about the inhibition [10] of the same compound?
**A.** The inhibition was 2%.

**Q.** What about the inhibition [11] of the same compound?
**A.** Its inhibition is 0%.

**Q.** And the inhibition [12]?
**A.** The inhibition was -6%.

**Q.** What about the Activity [13] of the same compound?
**A.** The Activity was “inactive”.
